Screening data as filed in PubChem BioAssay.
Shown are actives, neighbours in structure and some others; about 2.2% of the full set was active somewhere.
rRNA inh HTS = inhibitors of bacterial rRNA selective over humanized ribosomes. E. coli WT GFP vs humanized-ribosome RFP mutants, fluorescence, 24 h; hits give low values; DMSO median 0, no signal -100. GFP signal change (wild-type ribosome), % (no concentration beside the values). 350,000 tested, 1.6% active;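 active = significant combined selectivity score with lowered wild-type GFP, culture density cut under 30%, mutant RFP and density less affected; inactive = any of these conditions unmet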
Env fusion inh = inhibitors of HIV Env-mediated cell fusion; inhibition, % at 12.3 µM; HeLa-JRFL Env/CEM21 cell fusion, luciferase; 360,000 tested, 1.1% active;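 active = mean replicate inhibition score of at least 50 and every replicate individually at or above 50; inconclusive = only one of the two criteria met; inactive = mean below 50 and not all replicates reaching 50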;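 note: 0% = plate neutral controls and 100% = maraviroc near 300 nM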
PDI turbidity = inhibitors of human protein disulfide isomerase. P07237. PDI insulin aggregation turbidity, A650, 90 min. inhibition, % at 10 µM. 350,000 tested, 0.052% active. AID 588391;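 active = mean inhibition across replicates of 30% or more, whatever share of single replicates reach that level; inconclusive = mean inhibition below 30% while every single replicate reaches 30%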
FN deposition inh = fibronectin deposition inhibition; AH1F fibroblasts, Alexa488-fibronectin deposition fluorescence, overnight; inhibition, % at 12.6 µM; 350,000 tested, 0.086% active; AID 743247;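 active = mean inhibition across replicates of 30% or more, regardless of how many single replicates reach that level; inconclusive = mean under 30% yet at least half of replicates reach 30%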;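 note: positive control wells lacked labelled fibronectin entirely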
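Assay system: AH1F fibroblasts assembling fluorescent fibronectin matrix; Amount: 10000 AH1F cells per well; Buffer or medium: DMEM, 2% serum; Probe or stimulus: Alexa488-fibronectin, 24 nM final in well; Doses: single compound dose, delivered by pin transfer; Incubation: 1 h adhesion, overnight exposure; Measured by: fluorescence 485/525 nm; Read-out: fibronectin deposition inhibition.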
ERp5 block = inhibitors of human ERp5. Q15084. ERp5 insulin aggregation, absorbance 650 nm, 90 min. inhibition, % at 9.99 µM. 350,000 tested, 0.05% active. AID 651711;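 active = mean replicate inhibition above about 25%, with every replicate also reaching it, limit read from the data, passing the limit was not always enough; inconclusive = only one of those two criteria met; inactive = neither criterion met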
Target sequence (Q15084 whole entry, looked up): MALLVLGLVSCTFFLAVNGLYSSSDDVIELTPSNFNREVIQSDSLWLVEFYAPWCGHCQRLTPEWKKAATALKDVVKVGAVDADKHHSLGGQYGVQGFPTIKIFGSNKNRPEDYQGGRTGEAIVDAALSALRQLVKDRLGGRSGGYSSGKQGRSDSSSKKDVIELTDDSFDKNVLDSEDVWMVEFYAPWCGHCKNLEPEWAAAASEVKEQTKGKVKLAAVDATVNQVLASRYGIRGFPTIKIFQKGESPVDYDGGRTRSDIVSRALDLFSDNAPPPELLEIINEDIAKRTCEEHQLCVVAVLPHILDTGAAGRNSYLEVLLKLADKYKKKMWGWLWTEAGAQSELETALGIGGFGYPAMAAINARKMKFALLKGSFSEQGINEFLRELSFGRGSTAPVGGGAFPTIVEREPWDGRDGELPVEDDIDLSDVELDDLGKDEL
PvdQ inh = P. aeruginosa PvdQ acylase inhibition; purified PvdQ acylase, fluorescence plate reader; 340,000 tested, 0.063% active; AID 488965; inhibition, % at 10 µM; in the data active = inhibition above about 30%, passing the limit was not always enough; inconclusive = no clear call, values can overlap the other calls;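 note: 0% = vehicle neutral wells and 100% = reference inhibitor wells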
AID977621 = wild-type E. coli growth inhibition versus H69 humanized strain – H69 mutant RFP, wild-type GFP, cherry-pick, dose response; shares compounds with rRNA inh HTS; fluorescence, 24 h; activity change, negative = inhibition at 50 µM; 1,900 tested, under 10 active;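 active = Wild-type ribosome reporter drop at least double the humanized mutant ribosome reporter drop, growth loss under a set limit; inconclusive = no clear call, values can overlap the other calls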;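 note: wild-type GFP and H69 mutant RFP strains grown together 50/50 in each well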
AID977628 = growth of wild-type and h24-humanized E. coli strains – h24 mutant RFP vs wild-type GFP, cherry-pick, dose response; E. coli WT GFP strain growth, fluorescence, 24 h; AID 977628; shares compounds with rRNA inh HTS; activity change, negative = inhibition at 50 µM; 1,900 tested, under 10 active;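 active = compound lowering the normal-ribosome reporter at least twice as much as the humanized-ribosome reporter, growth loss under a set limit; inconclusive = no clear call, values can overlap the other calls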;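 note: wild-type GFP and h24 humanized RFP strains co-cultured 1 to 1 per well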
Numbers without * were called inactive; ? = inconclusive; . = no result given; [ ] = another dose, or the depositor's remark.

SMILES	rRNA inh HTS	Env fusion inh	PDI turbidity	FN deposition inh	ERp5 block	PvdQ inh	AID977621	AID977628
Cc1ccc(F)cc1NC(=O)N1CCN(c2ccnc3cc(Cl)ccc23)CC1	-18	22	3	3	1	-11	.	.
O=S(=O)(c1ccccc1)N1CCN(Cc2ccccc2C(F)(F)F)CC1	.	-59	2	-18	.	1	.	.
CC(C)Oc1ccc(C(CC(=O)O)NC(=O)C(Sc2ccccc2)c2ccccc2)cc1 (stereo unspecified)	-27*	-3	3	5	1	2	-16	.
C[C@H](CO)N1C[C@H](C)[C@@H](CN(C)C(=O)Nc2ccccc2)OCCCC[C@H](C)Oc2ccc(NS(C)(=O)=O)cc2C1=O	-1	-4[16.7 µM]	.	2	-2	.	.	.
C[C@@H]1CN([C@H](C)CO)S(=O)(=O)c2ccc(-c3ccc(F)cc3)cc2O[C@H]1CN(C)C(=O)Nc1ccc(F)cc1	-3	-4[16.7 µM]	.	-8	.	.	.	.
CC(C)Oc1ccc(C(CC(=O)O)NC(=O)Cc2ccc(Cl)cc2)cc1 (stereo unspecified)	10	2	15	3	0	-13	.	.
C[C@@H]1CCCCO[C@H](CN(C)C(=O)CCC(F)(F)F)[C@@H](C)CN([C@H](C)CO)C(=O)c2cc(NC(=O)Nc3ccc4c(c3)OCO4)ccc2O1	-1	-14[16.7 µM]	.	.	0	.	.	.
CCC(=O)N1[C@@H]2c3cccc(=O)n3C[C@@H]2[C@@H](CO)[C@@H]1C(=O)N[C@@H](C)c1ccccc1	4	.	.	.	4	.	.	.
O=C(Nc1cccc(F)c1)N1C[C@@H]2[C@H](c3ccccc31)[C@H](CO)N2C(=O)Cc1ccccn1	-18*	.	.	4	4	.	5.9	-0.73
Cc1ccc(C)c(N2CCN(C(=O)CCS(=O)(=O)c3ccc4c(c3)oc(=O)n4C)CC2)c1	-19*	1	-1	-13	-1	-17	-8.6	-4.9
O=C(OCC(=O)N1CCOCC1)c1cccc(S(=O)(=O)N2CCCc3ccccc32)c1	-18*	-27	-6	-2	0	2	-8.2	?
Cc1ccccc1N1C(=O)CC(c2c[nH]c3ccccc23)C1=O (stereo unspecified)	0	15	14	17	2	-6	.	.
CSc1nnnn1-c1ccc(Cl)cc1	-32*	-22	6	5	1	-11	-18	-18
O=C1N[C@@H](Cc2ccccc2)COC(=O)[C@H](Cc2ccc(F)cc2)C/C=C\C[C@H]1CC(=O)N(CCO)Cc1ccccc1	-19*	-58	6	.	6	-20	.	?
COc1ccc(NC(=O)c2ccc(COc3ccccc3Br)o2)c(OC)c1	-16*	17	8	11	-3	.	-12	-0.85
COCC(=O)N1[C@@H]2CN(C(=O)Nc3ccccc3F)c3ccccc3[C@@H]2[C@@H]1CO	-18*	.	.	.	10	.	5.7	?
O=C1c2ccccc2CCc2ccccc21	-5	-1	3	-4	-11	-15	.	.
COc1ccc(CNC(=O)Cn2nc(C(F)(F)F)c(Br)c2C)cc1	5	0	6	-4	-12	-4	.	.
Cc1ccc(N2C(=O)NC(NS(=O)(=O)c3ccccc3)(C(F)(F)F)C2=O)cc1C (stereo unspecified)	-17*	-12	-3	-2	0	-19	-11	.
Cc1noc(C)c1S(=O)(=O)N(C)C[C@@H]1Oc2ccc(NC(=O)Nc3ccccc3)cc2CC(=O)N([C@@H](C)CO)C[C@H]1C	-1	-8[16.7 µM]	.	.	.	.	.	.
Cc1noc(C)c1S(=O)(=O)Nc1cccc2c1O[C@@H](CN(C)C(=O)Nc1ccc(F)cc1)[C@@H](C)CN([C@@H](C)CO)C2=O	0	.	.	0	-4	.	.	.
CN1C(=O)c2cc(NC(=O)Nc3ccccc3)ccc2OC[C@H]2O[C@@H](CC(=O)O)CC[C@@H]21	2	-9[16.7 µM]	.	-11	.	.	.	.
Cc1cc(C)nc(SCCC(=O)Nc2ccccc2Cl)n1	-18*	0	-6	.	-14	-3	.	-15
CC(C)NC(=O)Nc1ccc2c(c1)CC(=O)N(C)C[C@@H](C)[C@@H](CN(C)C(=O)NC(C)C)O2	2	.	.	-14	.	.	.	.
CC1(C(=O)NS(=O)(=O)c2cccs2)CCN1C(=O)C1(c2ccc(Cl)cc2)CCC1 (stereo unspecified)	-33*	10	16	0	-1	.	-22	.
SMILES	rRNA inh HTS	Env fusion inh	PDI turbidity	FN deposition inh	ERp5 block	PvdQ inh	AID977621	AID977628
C[C@@H]1CN([C@H](C)CO)C(=O)c2cc(NC(=O)Nc3ccccc3)ccc2O[C@@H](C)CCCCO[C@H]1CN(C)S(=O)(=O)c1ccc(Cl)cc1	0	42[16.7 µM]	.	.	1	.	.	.
CN(C)CCCn1c(=O)n(Cc2ccco2)c(=O)c2c3c(sc21)CCCCC3	-26*	52	18	-5	5	-10	-20	?
O=C(C[C@@H]1CC[C@@H]2[C@H](COC[C@H](O)CN2C(=O)Nc2ccc(Cl)cc2)O1)NCc1ccncn1	-22*	.	.	-5	-3	.	-5.3	?
Cc1noc2ncnc(SCc3ccc(C(F)(F)F)cc3)c12	-21*	-10	3	-8	3	-2	-2.2	?
O=S(=O)(c1ccc(F)cc1)N1[C@@H]2CNC[C@H]1C2c1ccc(-c2cccc(F)c2)cc1 (stereo partly specified)	-56	.	.	-7	1	.	.	.
CCOc1ccccc1C(=O)NCC(=O)OCCOc1cccc(Cl)c1	-33*	-1	-1	-5	-6	-7	-11	-5.6
CSc1ccccc1C(=O)NCCc1ccc(S(=O)(=O)N2CCCCC2)cc1	-21*	.	-3	.	-6	2	.	-13
Cc1ccc(C(C)C)c(OCCNCc2ccccc2)c1	-13	17	7	-5	4	-13	.	.
COc1ccc(-c2csc(NC(=O)c3ccccc3NS(=O)(=O)c3ccc(F)c(F)c3)n2)cc1	-54	43	9	17	-3	-14	.	.
Cc1cccc(NC(=O)CN(C)S(=O)(=O)c2cccs2)c1	-27*	.	-3	.	-1	2	-15	?
COc1ccc(-c2nc(-c3ccccn3)ncc2S(C)(=O)=O)cc1	12	-3	-5	4	7	-4	.	.
COc1ccc(S(=O)(=O)N(C)C[C@@H]2Oc3c(NS(=O)(=O)c4ccc(F)cc4)cccc3C(=O)N([C@H](C)CO)C[C@H]2C)cc1	-6	-34[16.7 µM]	.	.	.	.	.	.
O=C(COC(=O)c1ccccc1O)NCCC1=CCCCC1	-22*	-11	-4	0	-4	-11	-14	?
CCCCOc1ccc(-c2nnn(CCC(=O)N3CCOCC3)n2)cc1	-22*	.	4	.	2	-4	4	-8.5
O=C(c1ccccc1)N1CCN(c2ccc([N+](=O)[O-])c(NCC3CCCO3)c2)CC1 (stereo unspecified)	-32*	3	5	-5	-1	12	-6.9	-4.1
COc1ccc(CCNC(=O)CCc2nc3ccccc3[nH]2)cc1OC	-14	3	4	9	3	-14	.	.
